Calls of active or inactive are those of the source. No cut-off for these calls is given here.
Key:
[1] = Inhibition of HCV genotype 1b NS5B replicase C316N mutant infected in human HuH7 cells assessed as reduction of viral replication after 3 days by luciferase reporter assay; type: cell-based, Hepatitis C virus subtype 1b; settings: Hepatitis C virus, Huh-7, 72 h
Hepatitis C virus [2] = assay: Antiviral activity against HCV genotype 1b infected in human HuH7 cells at >= 10 times antiviral EC50 after 3 days by luciferase reporter assay; type: functional, cell-based; settings: Hepacivirus hominis
[3] = target: Sodium channel protein type 5 subunit alpha (Homo sapiens, UniProt Q14524); assay: Inhibition of Nav1.5 (unknown origin)
[4] = Drug uptake in Sprague-Dawley rat liver at 6 mg/kg, po via gavage after 6 hrs by LC-MS/MS analysis; type: ADME, organism-based; settings: read-out: Drug uptake
Summary of the method: (§1)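 Fasted rats were dosed orally in 90:10 PEG-400/ethanol; 6 h livers came from satellite animals. In the screening variant, n = 2 and plasma was taken to 6 h with livers at the terminal point. Livers were rinsed, blotted, weighed and homogenized in 2 volumes of 80% acetonitrile in HBSS per gram, then centrifuged. Supernatant and plasma were analysed by LC/MS/MS.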

[5] = Aqueous solubility of compound; type: physicochemical; settings: buffer
[6] = Cmax in Sprague-Dawley rat at 6 mg/kg, po administered via gavage using docusate sodium/methocel/water formulation by LC/MS/MS analysis; type: ADME, organism-based; set-up: dose 6 mg/kg, route oral; settings: in vivo
Summary of the method: (§2)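 Rats were fasted overnight and gavaged with a suspension of spray-dried dispersion (10% w/w drug loading in 0.02:0.5:99.48 docusate/methocel/water), n = 3 per group. Serial EDTA plasma was taken predose to 24 h and assayed by LC/MS/MS. Analysis was noncompartmental: Cmax observed, AUC by linear/log trapezoids, F from dose-normalized PO versus IV AUC.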

Hepatitis C virus [7] = assay: Antiviral activity against HCV genotype 1b infected in human HuH7 cells co-treated with daclatasvir/asunaprevir after 3 days by luciferase reporter assay; type: functional, cell-based; settings: Hepacivirus hominis
[8] = Ratio of plasma concentration in human at 25 mg up to 14 days to EC50 for HCV genotype 1b NS5B C316N mutant infected in human HuH7 cells
Summary of the method: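 Randomized, double-blind, placebo-controlled Phase I multiple ascending dose study in healthy volunteers. Oral amorphous solid dispersion formulation, 30% drug loading, given daily for 14 days at doses up to 400 mg/day. Human plasma exposure was measured and set against the replicon EC50.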

[9] = Protein binding in rat serum; type: ADME, cell-free; settings: read-out: PB (converted)
[10] = Half life in monkey liver microsomes; type: ADME, Macaca mulatta, microsome; settings: rhesus monkey
[11] = Membrane permeability at pH 7.4 by PAMPA; type: physicochemical; settings: read-out: permeability
Hepatitis C virus [12] = assay: Ratio of EC50 for HCV genotype 1a infected in human HuH7 cells in presence of 40% human serum to EC50 for HCV genotype 1a infected in human HuH7 cells; type: functional, Hepacivirus hominis, subtype 1a
[13] = target: T1, Voltage-gated inwardly rectifying potassium channel KCNH2 (Homo sapiens, UniProt Q12809); assay: Inhibition of human ERG by thallium flux assay
Hepatitis C virus [14] = assay: Antiviral activity against HCV genotype 1b infected in human HuH7 cells after 3 days by luciferase reporter assay; type: functional, cell-based, Hepacivirus hominis; settings: Hepatitis C virus, genotype 1b, Huh-7, 72 h; read-out: EC50
Hepatitis C virus [15] = assay: Antiviral activity against HCV genotype 6a infected in human HuH7 cells after 3 days by luciferase reporter assay; type: functional, cell-based, Hepacivirus hominis; settings: Huh-7, 72 h
[16] = Half life in dog liver microsomes; type: ADME, Canis lupus familiaris, microsome
[17] = Clearance in Sprague-Dawley rat at 2 mg/kg, iv by LC/MS/MS analysis; type: ADME, organism-based; settings: in vivo
Summary of the method: (§3)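 A 10 min constant-rate jugular vein infusion was given in 90:10 PEG-400/ethanol (v/v), n = 3 rats. Plasma was sampled predose and at 10, 15, 30, 45, 60 min and 2, 4, 6, 8, 24 h, then assayed by LC/MS/MS. Clearance and apparent terminal t1/2 were estimated by noncompartmental analysis.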

[18] = Half life in human liver microsomes; type: ADME, microsome
[19] = Drug uptake in Sprague-Dawley rat liver at 6 mg/kg, po administered via gavage after 24 hrs by LC/MS/MS analysis; type: ADME, organism-based; settings: read-out: Drug uptake; summary of the method: as §1
[20] = Lipophilicity, log D of the compound at pH 6.5 by shake flask method; type: physicochemical; settings: buffer
[21] = Cytotoxicity against human HepG2 cells; type: cell-based
Homo sapiens = assay: Toxicity in human up to 400 mg/day, po for 14 days; settings: in vivo, 336 h
[22] = Oral bioavailability in Sprague-Dawley rat at 6 mg/kg by LC/MS/MS analysis; type: ADME, organism-based; settings: in vivo
Summary of the method: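 Rats were fasted overnight with free access to water, then dosed by gastric gavage with an […] solution in 90:10 PEG-400/ethanol (v/v), n = 3 per group. EDTA plasma was sampled predose and at 15, 30, 45, 60 min and 2, 4, 6, 8, 24 h, then assayed by LC/MS/MS. Parameters come from noncompartmental analysis: Cmax observed directly, AUC by linear/log trapezoidal summation, F as dose-normalized PO/IV AUC ratio.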

[23] = target: Voltage-dependent L-type calcium channel subunit alpha-1C (Homo sapiens, UniProt Q13936); assay: Inhibition of Cav1.2 (unknown origin)
[24] = Oral bioavailability in Sprague-Dawley rat at 6 mg/kg using docusate sodium/methocel/water formulation by LC/MS/MS analysis; type: ADME, organism-based; settings: in vivo; summary of the method: as §2
[25] = Cytotoxicity against human HuH7 cells after 3 days by CellTiter-Blue assay; type: cell-based, Huh-7
[26] = target: T2, Nuclear receptor subfamily 1 group I member 2 (Homo sapiens, UniProt O75469); assay: Transactivation of PXR (unknown origin); type: ADME
T2 sequence (O75469 whole entry): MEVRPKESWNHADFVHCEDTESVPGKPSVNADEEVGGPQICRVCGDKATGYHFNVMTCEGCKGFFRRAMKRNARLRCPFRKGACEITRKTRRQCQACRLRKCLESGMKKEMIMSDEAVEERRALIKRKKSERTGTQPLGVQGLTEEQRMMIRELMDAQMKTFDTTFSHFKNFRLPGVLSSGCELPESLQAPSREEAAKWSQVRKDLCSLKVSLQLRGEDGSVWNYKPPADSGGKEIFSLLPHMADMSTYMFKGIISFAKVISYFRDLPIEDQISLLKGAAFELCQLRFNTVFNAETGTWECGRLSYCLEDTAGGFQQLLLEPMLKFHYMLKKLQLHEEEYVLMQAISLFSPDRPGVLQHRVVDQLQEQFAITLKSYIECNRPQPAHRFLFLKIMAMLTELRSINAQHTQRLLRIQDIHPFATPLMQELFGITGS

Hepatitis C virus [27] = assay: Antiviral activity against HCV genotype 1a infected in human HuH7 cells after 3 days by luciferase reporter assay; type: functional, cell-based, Hepacivirus hominis, subtype 1a; settings: Hepatitis C virus, subtype 1a, Huh-7, 72 h; read-out: EC50
[28] = target: T1, Voltage-gated inwardly rectifying potassium channel KCNH2; assay: Inhibition of human ERG by patch clamp assay
[29] = Half life in Sprague-Dawley rat at 2 mg/kg,iv by LC/MS/MS analysis; type: ADME, organism-based; settings: Sprague-Dawley, in vivo; summary of the method: as §3

T1 sequence (Q12809 whole entry): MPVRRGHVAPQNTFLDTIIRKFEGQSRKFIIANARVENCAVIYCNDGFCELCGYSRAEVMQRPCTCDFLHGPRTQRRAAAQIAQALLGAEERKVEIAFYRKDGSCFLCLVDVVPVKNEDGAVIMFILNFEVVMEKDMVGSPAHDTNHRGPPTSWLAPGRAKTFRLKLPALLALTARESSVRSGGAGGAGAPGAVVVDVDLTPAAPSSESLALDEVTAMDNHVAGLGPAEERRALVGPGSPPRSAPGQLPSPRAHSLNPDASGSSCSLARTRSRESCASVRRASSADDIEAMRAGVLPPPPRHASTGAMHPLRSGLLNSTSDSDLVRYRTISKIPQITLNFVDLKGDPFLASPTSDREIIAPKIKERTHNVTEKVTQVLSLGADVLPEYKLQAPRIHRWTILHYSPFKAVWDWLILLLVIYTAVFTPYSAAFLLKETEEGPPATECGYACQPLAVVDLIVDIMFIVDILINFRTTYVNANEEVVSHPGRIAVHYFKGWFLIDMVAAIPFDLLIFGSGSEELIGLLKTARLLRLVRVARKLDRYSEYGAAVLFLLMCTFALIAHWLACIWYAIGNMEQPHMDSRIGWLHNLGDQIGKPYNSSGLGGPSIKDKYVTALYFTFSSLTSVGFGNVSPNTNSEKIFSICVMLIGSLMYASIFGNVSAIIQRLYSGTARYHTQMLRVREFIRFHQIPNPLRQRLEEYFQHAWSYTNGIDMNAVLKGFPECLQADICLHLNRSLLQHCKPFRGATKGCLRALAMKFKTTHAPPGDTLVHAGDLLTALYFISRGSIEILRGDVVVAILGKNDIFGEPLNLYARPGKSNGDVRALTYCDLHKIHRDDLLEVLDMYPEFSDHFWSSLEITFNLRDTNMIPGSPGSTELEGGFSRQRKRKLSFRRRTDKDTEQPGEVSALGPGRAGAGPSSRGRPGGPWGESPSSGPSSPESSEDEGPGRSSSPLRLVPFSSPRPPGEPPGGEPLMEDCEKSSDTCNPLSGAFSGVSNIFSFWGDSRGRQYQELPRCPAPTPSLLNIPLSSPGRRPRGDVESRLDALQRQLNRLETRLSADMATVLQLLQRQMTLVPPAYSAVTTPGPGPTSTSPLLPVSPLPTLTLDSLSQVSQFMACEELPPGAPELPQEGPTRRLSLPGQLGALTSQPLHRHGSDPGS
Voltage-dependent L-type calcium channel subunit alpha-1C, sequence (Q13936 whole entry): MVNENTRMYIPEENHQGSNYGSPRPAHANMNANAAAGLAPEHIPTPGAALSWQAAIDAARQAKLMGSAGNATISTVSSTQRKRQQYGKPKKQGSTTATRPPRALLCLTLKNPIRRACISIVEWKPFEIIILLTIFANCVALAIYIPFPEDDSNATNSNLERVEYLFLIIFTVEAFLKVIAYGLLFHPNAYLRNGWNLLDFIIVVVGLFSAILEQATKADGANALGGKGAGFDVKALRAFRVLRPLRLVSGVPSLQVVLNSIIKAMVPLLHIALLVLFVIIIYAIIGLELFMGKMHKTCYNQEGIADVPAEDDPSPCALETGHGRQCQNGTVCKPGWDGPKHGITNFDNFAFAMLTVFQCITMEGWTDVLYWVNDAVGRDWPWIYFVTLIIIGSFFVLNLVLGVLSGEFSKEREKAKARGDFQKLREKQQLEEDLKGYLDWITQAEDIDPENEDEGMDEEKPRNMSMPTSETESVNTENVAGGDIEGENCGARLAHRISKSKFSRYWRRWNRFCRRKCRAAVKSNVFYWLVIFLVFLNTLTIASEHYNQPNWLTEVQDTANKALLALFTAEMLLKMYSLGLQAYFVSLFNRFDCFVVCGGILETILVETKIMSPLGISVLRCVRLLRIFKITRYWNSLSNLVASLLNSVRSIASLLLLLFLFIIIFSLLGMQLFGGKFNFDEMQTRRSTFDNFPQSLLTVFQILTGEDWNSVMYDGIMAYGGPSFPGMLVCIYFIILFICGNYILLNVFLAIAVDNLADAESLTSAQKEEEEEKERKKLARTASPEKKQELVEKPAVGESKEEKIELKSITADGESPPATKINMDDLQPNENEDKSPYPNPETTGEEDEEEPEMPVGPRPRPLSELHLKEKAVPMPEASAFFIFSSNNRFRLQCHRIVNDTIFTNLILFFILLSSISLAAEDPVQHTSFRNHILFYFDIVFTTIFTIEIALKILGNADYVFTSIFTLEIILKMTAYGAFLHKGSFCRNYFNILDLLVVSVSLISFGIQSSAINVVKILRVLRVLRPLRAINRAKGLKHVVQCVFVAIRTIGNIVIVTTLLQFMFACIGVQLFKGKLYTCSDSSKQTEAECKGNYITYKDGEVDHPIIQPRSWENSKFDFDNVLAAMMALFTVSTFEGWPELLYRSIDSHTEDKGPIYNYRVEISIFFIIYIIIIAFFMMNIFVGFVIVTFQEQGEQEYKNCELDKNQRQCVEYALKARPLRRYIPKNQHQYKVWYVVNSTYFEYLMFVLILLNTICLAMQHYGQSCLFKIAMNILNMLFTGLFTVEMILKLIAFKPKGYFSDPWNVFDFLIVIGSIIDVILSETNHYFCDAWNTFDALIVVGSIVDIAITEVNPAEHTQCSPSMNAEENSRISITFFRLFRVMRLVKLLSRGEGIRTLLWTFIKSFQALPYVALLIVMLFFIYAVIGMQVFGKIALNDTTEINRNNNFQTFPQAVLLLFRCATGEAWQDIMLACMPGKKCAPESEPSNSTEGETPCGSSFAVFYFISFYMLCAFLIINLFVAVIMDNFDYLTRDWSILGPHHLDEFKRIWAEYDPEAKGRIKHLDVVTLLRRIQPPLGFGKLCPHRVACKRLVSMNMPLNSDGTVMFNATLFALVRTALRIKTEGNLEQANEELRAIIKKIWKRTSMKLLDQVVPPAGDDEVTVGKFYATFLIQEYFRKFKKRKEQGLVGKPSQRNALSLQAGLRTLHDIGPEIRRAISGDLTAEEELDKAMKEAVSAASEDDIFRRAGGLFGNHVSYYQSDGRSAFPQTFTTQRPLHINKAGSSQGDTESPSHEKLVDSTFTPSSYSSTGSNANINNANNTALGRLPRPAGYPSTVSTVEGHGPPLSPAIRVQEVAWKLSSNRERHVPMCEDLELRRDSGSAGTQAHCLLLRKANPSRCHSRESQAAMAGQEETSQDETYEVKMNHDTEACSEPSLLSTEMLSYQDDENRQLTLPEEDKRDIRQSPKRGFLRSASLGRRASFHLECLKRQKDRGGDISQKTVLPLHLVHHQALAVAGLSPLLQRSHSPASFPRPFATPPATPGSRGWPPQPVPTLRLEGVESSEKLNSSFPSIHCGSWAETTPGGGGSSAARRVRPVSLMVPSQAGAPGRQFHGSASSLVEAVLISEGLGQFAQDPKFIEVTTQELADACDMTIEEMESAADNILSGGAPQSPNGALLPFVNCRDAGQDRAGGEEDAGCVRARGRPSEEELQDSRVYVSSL

## CNC(=O)c1c(-c2ccc(F)cc2)oc2ccc(-c3cc(C(=O)NC4(c5ncccn5)CC4)ccc3C)c(F)c12 [BMS-929075]
[1]
  EC50: 0.018 µM
Hepatitis C virus [2]
  Activity: Active
[3]
  inhibition (INH): Not Active
[4]
  concentration at 6 h: 15.1 µM
[5]
  solubility: < 1 µg/mL
[6]
  Cmax: 14.7 µM
Hepatitis C virus [7]
  Activity: Active
[8]
  Ratio: 10
[9]
  fraction unbound: 0.003
[10]
  half-life: > 2 h
[11]
  Papp: 97.2 ×10⁻⁶ cm/s
Hepatitis C virus [12]
  Ratio EC50: 5.5
[13]
  IC50: 24 µM
Hepatitis C virus [14]
  EC50: 0.004 µM
Hepatitis C virus [15]
  EC50: 0.005 µM
[16]
  half-life: > 2 h
[17]
  clearance: 1.7 mL/min/kg
[18]
  half-life: > 2 h
[19]
  concentration at 24 h: 1.12 µM
[20]
  logD: 5.09
[21]
  CC50: > 12.5 µM
Homo sapiens
  Activity: Non-Toxic
[22]
  bioavailability: 48%
[23]
  inhibition (INH): Not Active
[24]
  bioavailability: > 100%
[25]
  CC50 at 72 h: 60 µM
[26]
  EC50: > 50 µM
Hepatitis C virus [27]
  EC50: 0.009 µM
[28]
  IC50: 18 µM
[29]
  half-life: 4.7 h

Source: ChEMBL document CHEMBL4014311, “Discovery of a Hepatitis C Virus NS5B Replicase Palm Site Allosteric Inhibitor (BMS-929075) Advanced to Phase 1 Clinical Studies” (J Med Chem, 2017)
